# Laboratory results taken from ChEMBL document CHEMBL5352422, “Development of l-Dopa-containing diketopiperazines as blood-brain barrier shuttle” (Eur J Med Chem, 2022).
# Calls of active or inactive are those of the source. The calls are words filed in the database; no cut-off is given here.
# Assays:
# [1] = Antioxidant activity against rat Cerebral cortex cell assessed as trolox equivalent of total antioxidant capacity at 50 nM incubated for 24 hrs (14.7 to 27.5 mmolequiv/L ); assay type: functional, Cerebral cortex neuron
# [2] = Induction of DNA damage in rat Cerebral cortex cell assessed as total DNA damage score at 500 nM incubated for 24 hrs by Comet assay (reference value: 36.8 to 89.2); assay type: functional, Cerebral cortex neuron
# [3] = Antioxidant activity against Primary human whole blood cell assessed as trolox equivalent of total antioxidant capacity at 500 nM incubated for 24 hrs (19.3 to 32.5 mmolequiv/L ); assay type: functional
# [4] = Antioxidant activity against Primary human whole blood cell assessed as H2O2 equivalent of total oxidative stress at 500 nM incubated for 24 hrs (0.6 to 1.9 micromolequiv/L); assay type: functional
# [5] = Antioxidant activity against Primary human whole blood cell assessed as H2O2 equivalent of total oxidative stress at 100 nM incubated for 24 hrs (0.6 to 1.9 micromolequiv/L); assay type: functional
# [6] = Stability in human plasma assessed as observed rate constant by HPLC method; assay type: ADME, cell-free
# In short: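 Stock added to 37 °C human plasma diluted with 0.02 M phosphate buffer pH 7.4 to 80% plasma. Aliquots taken over time were quenched with 0.01 M HCl in methanol, centrifuged 5 min at 5000 g, and supernatant analyzed by HPLC-UV. t1/2 and k_obs are means of three experiments ± SD.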
# [7] = Induction of DNA damage in Primary human whole blood cell assessed as 8-OH-dG adducts formation at 10 nM incubated for 24 hrs by […] (reference value: 0.12 to 2.21 pg/ml); assay type: functional
# [8] = Antioxidant activity against Primary human whole blood cell assessed as H2O2 equivalent of total oxidative stress at 50 nM incubated for 24 hrs (0.6 to 1.9 micromolequiv/L); assay type: functional
# [9] = Antioxidant activity against rat Cerebral cortex cell assessed as trolox equivalent of total antioxidant capacity at 500 nM incubated for 24 hrs (14.7 to 27.5 mmolequiv/L ); assay type: functional, Cerebral cortex neuron
# [10] = Induction of DNA damage in rat Cerebral cortex cell assessed as total DNA damage score at 50 nM incubated for 24 hrs by Comet assay (reference value: 36.8 to 89.2); assay type: functional, Cerebral cortex neuron
# [11] = Genotoxicity in human Lymphocyte assessed as micronuclei formation measured per 1000 cells at 250 nM incubated for 72 hrs giemsa staining based analysis (reference value: 4.5 to 17.9); assay type: toxicity, cell-based; details: 0.25 µM
# In short: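 Human whole-blood lymphocyte cultures with phytohemagglutinin, incubated with compound for 72 h at 37 °C. Cytochalasin B added at 44 h. Cells fixed in ice-cold methanol/acetic acid 1:1, cytospun, Giemsa-stained. At least 1000 binucleated lymphocytes per concentration scored for micronuclei by one observer.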
# [12] = Induction of DNA damage in Primary human whole blood cell assessed as total DNA damage score at 500 nM incubated for 24 hrs by Comet assay (reference value: 35.4 to 77.9); assay type: functional
# [13] = Induction of DNA damage in rat Cerebral cortex cell assessed as total DNA damage score at 10 nM incubated for 24 hrs by Comet assay (reference value: 36.8 to 89.2); assay type: functional, Cerebral cortex neuron
# [14] = Antioxidant activity against rat Cerebral cortex cell assessed as H2O2 equivalent of total oxidative stress at 10 nM incubated for 24 hrs (0.7 to 2.3 micromolequiv/L); assay type: functional, Cerebral cortex neuron
# PC-12 [15] = assay: Cytoprotective activity against MPP+ induced cell death in rat PC-12 cells at 10 to 500 nM preincubated with compound for 24 hrs followed by MPP+ exposure for 24 hrs by MTT assay; assay type: functional, cell-based; details: dose 10-500 nM, time 48.0 hrs
# In short: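 PC12 cells in RPMI with horse and fetal calf serum on polylysine-coated flasks. Pretreated 24 h with compound (10–500 nM), then 25 µM MPP+ for a further 24 h. MTT formazan solubilized in SDS/HCl, read at 550 nm. Expressed as % of untreated control absorbance; n = 3, mean ± SD.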
# [16] = Induction of DNA damage in Primary human whole blood cell assessed as 8-OH-dG adducts formation at 100 nM incubated for 24 hrs by […] (reference value: 0.12 to 2.21 pg/ml); assay type: functional
# PC-12 [17] = assay: Inhibition of MPP+ induced ROS production in rat PC-12 cells at 100 nM preincubated with compound for 24 hrs followed by MPP+ treatment for 24 hrs by DCFH-DA staining based fluorescence method; details: time 48.0 hrs
# [18] = Induction of DNA damage in Primary human whole blood cell assessed as 8-OH-dG adducts formation at 500 nM incubated for 24 hrs by […] (reference value: 0.12 to 2.21 pg/ml); assay type: functional
# [19] = Antioxidant activity against Primary human whole blood cell assessed as H2O2 equivalent of total oxidative stress at 250 nM incubated for 24 hrs (0.6 to 1.9 micromolequiv/L); assay type: functional
# [20] = Induction of DNA damage in Primary human whole blood cell assessed as total DNA damage score at 250 nM incubated for 24 hrs by Comet assay (reference value: 35.4 to 77.9); assay type: functional
# [21] = Induction of DNA damage in rat Cerebral cortex cell assessed as 8-OH-dG adducts formation at 50 nM incubated for 24 hrs by […] (reference value: 0.14 to 1.92 pg/ml); assay type: functional, Cerebral cortex neuron
# In short: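 Primary rat cerebral cortex neurons from fetuses, grown in neurobasal medium with FCS on poly-D-lysine flasks and used after 8 days. Aqueous compound at 10–500 nM for 24 h at 37 °C. Untreated cultures served as negative control and MMC 10^-7 M as positive control. 8-OH-dG measured with a commercial ELISA-type kit and reported in pg/mL. Four independent experiments, mean ± SD.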
# PC-12 [22] = assay: Inhibition of MPP+ induced GSH level in rat PC-12 cells at 100 nM preincubated with compound for 24 hrs followed by MPP+ treatment for 24 hrs by DTNB reagent based analysis; assay type: functional, cell-based; details: time 48.0 hrs
# [23] = Induction of DNA damage in Primary human whole blood cell assessed as 8-OH-dG adducts formation at 50 nM incubated for 24 hrs by […] (reference value: 0.12 to 2.21 pg/ml); assay type: functional
# [24] = Induction of DNA damage in Primary human whole blood cell assessed as total DNA damage score at 50 nM incubated for 24 hrs by Comet assay (reference value: 35.4 to 77.9); assay type: functional
# [25] = Genotoxicity in human Lymphocyte assessed as sister chromatid exchange measured per cells at 500 nM incubated for 72 hrs giemsa staining based fluorescence method (reference value: 6.6 to 14.3); assay type: toxicity, cell-based; details: 0.5 µM
# [26] = Antioxidant activity against Primary human whole blood cell assessed as trolox equivalent of total antioxidant capacity at 250 nM incubated for 24 hrs (19.3 to 32.5 mmolequiv/L ); assay type: functional
# [27] = Antioxidant activity against rat Cerebral cortex cell assessed as H2O2 equivalent of total oxidative stress at 100 nM incubated for 24 hrs (0.7 to 2.3 micromolequiv/L); assay type: functional, Cerebral cortex neuron
# [28] = Genotoxicity in human Lymphocyte assessed as sister chromatid exchange measured per cells at 50 nM incubated for 72 hrs giemsa staining based fluorescence method (reference value: 6.6 to 14.3); assay type: toxicity, cell-based; details: 0.05 µM
# [29] = Antioxidant activity against rat Cerebral cortex cell assessed as trolox equivalent of total antioxidant capacity at 250 nM incubated for 24 hrs (14.7 to 27.5 mmolequiv/L ); assay type: functional, Cerebral cortex neuron
Compound,Activity [1],Activity [2],Activity [3],Activity [4],Activity [5],Kobs [6],Activity [7],Activity [8],Activity [9],Activity [10],Activity [11],Activity [12],Activity [13],Activity [14],Activity (PC-12 [15]),Activity [16],inhibition (PC-12 [17]),Activity [18],Activity [19],Activity [20],also measured
C#CCSC[C@H]1NC(=O)[C@H](Cc2ccc(OC(C)=O)c(OC(C)=O)c2)NC1=O,15.5 mmolequiv/L,38.1,19.4 mmolequiv/L,0.7 umolequiv/L,0.6 umolequiv/L,0.332 h⁻¹,0.12 pg/mL,0.6 umolequiv/L,14.8 mmolequiv/L,37.2,5.1,36.3,36.9,0.7 umolequiv/L,Active,0.12 pg/mL,Active,0.13 pg/mL,0.7 umolequiv/L,35.9,Activity [21]: 0.14 pg/mL; inhibition (PC-12 [22]): Active; Activity [23]: 0.11 pg/mL; Activity [24]: 35.8; Activity [25]: 6.9; Activity [26]: 19.8 mmolequiv/L; Activity [27]: 0.6 umolequiv/L; Activity [28]: 6.8; Activity [29]: 15.4 mmolequiv/L
C=CCSC[C@H]1NC(=O)[C@H](Cc2ccc(OC(C)=O)c(OC(C)=O)c2)NC1=O,14.3 mmolequiv/L,37.6,18.4 mmolequiv/L,0.7 umolequiv/L,0.7 umolequiv/L,7.22 h⁻¹,0.12 pg/mL,0.7 umolequiv/L,14.9 mmolequiv/L,36.4,5.2,36.1,36.3,0.7 umolequiv/L,Active,0.12 pg/mL,Active,0.13 pg/mL,0.7 umolequiv/L,35.7,Activity [21]: 0.13 pg/mL; inhibition (PC-12 [22]): inactive; Activity [23]: 0.12 pg/mL; Activity [24]: 35.7; Activity [25]: 7; Activity [26]: 18.8 mmolequiv/L; Activity [27]: 0.7 umolequiv/L; Activity [28]: 6.7; Activity [29]: 14.7 mmolequiv/L
